pKd: −log10 of the molar value. Entries after “also recorded” stand apart in the source; their conditions may differ.

One experiment deals with CD8+ 42F3 T cells. As to the kind of experiment: IL-2 release dose response of CD8+ 42F3 T cells to peptide-pulsed APCs. The settings on record: for maximal IL-2 response (high / medium / low): transduced CD8+ 42F3 cells, among CD8-dependent agonists; for IL-2 agonist character (in words): titrated IL-2 response in CD8+ 42F3 T cells. Format: cell-based, murine. The method in brief:
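Murine 58−/− hybridoma (TCRα−β−) expressing CD8αβ, retrovirally transduced with 42F3 TCR, co-cultured 1:1 with LM1.8-L^dW97R APCs (5x10⁴ cells; grown in RPMI/10% FBS) and titrated peptide for 20 h at 37°C. Peptide stocks were 50mM in DMSO, diluted in RPMI. IL-2 in supernatants was measured by HRP-colorimetric ELISA. EC50 and Emax came from the titration curves.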

Experiment [1] deals with pCPE3 / H-2L^d mini-MHC m31r (murine). As to the kind of experiment: SPR. In general terms: SPR reads the build-up and loss of mass on a sensor chip optically.
The target of experiment [2] is p4B10 / H-2L^d mini-MHC m31r (murine). The experiment can be described thus: SPR.
Experiment [3] deals with pCPA12 / H-2L^d mini-MHC m31r (murine). The experiment can be described thus: SPR.
The target in experiment [4] is pCPB9 / H-2L^d mini-MHC m31r (murine). As to the kind of experiment: SPR.
The target of experiment [5] is pCPB7 / H-2L^d mini-MHC m31r (murine). The experiment can be described thus: SPR.
The target in experiment [6] is pCPC5 / H-2L^d mini-MHC m31r (murine). The experiment can be described thus: SPR.

For the substance FLSPFWFDI [p5E8], in the experiment on CD8+ 42F3 T cells, the “maximal IL-2 response (high / medium / low)” value was “high”.
As usually defined, the pKd is the negative decadic logarithm of the Kd, by convention in mol/L. A higher pKd goes with a small Kd. As usually defined, the koff is the rate constant with which the complex falls apart. A low value points to slow dissociation. One may read the kon as the second-order rate constant of association. A higher kon goes with faster complex formation. For the substance 42F3 TCR, the negative-log Kd (pKd) was 6.15 in experiment [1], 5.00 in experiment [2], 5.70 in experiment [3] and 6.00 in experiment [6]. For the same substance, the koff in experiment [1] was 0.166 s⁻¹; in experiment [2], more than 0.5 s⁻¹; in experiment [3], 0.0579 s⁻¹; in experiment [4], 0.0668 s⁻¹; in experiment [5], 0.0579 s⁻¹; in experiment [6], 0.197 s⁻¹. Moreover, the association rate constant (kon) in experiment [1] is 58600 M⁻¹ s⁻¹; in experiment [3] it was 31400 M⁻¹ s⁻¹; in experiment [5] it was 495000 M⁻¹ s⁻¹.
For VPYMAEFGM [pCPA12], in the experiment on CD8+ 42F3 T cells, the “IL-2 agonist character (in words)” value is given as “partial IL-2 responses; also recorded: partial agonist” and the “maximal IL-2 response (high / medium / low)” value was “medium”.
Regarding MPAGRPWDL [pCPE3], in the experiment with CD8+ 42F3 T cells, the “IL-2 agonist character (in words)” value was “weak agonist; also recorded: partial agonist”.
As to SPAPRPLDL [pCPC5], in the experiment on CD8+ 42F3 T cells, the “IL-2 agonist character (in words)” value is recorded as “partial IL-2 responses; also recorded: partial agonist”.

The values above are taken from paper PMC4684756 (Nature immunology, 2015).
